How the values were obtained:
[1] = test system: Neuron; experiment: Inhibition of kainate-induced neurotoxicity in primary rat hippocampal neurons at 10 uM after 24 hrs by LDH assay; type: functional
Procedure, shortened: (§1)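 Hippocampal cultures from embryonic day 18–20 Wistar rats, used after 8 or 9 days in vitro. Compounds added together with 300 µM kainate. Neuronal injury measured 24 h later as LDH release into the medium. Values are IC50 (concentration for 50% inhibition) or percent inhibition at 10 µM.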

[2] = test system: Neuron; experiment: Inhibition of kainate-induced neurotoxicity in primary rat hippocampal neurons after 24 hrs by LDH assay; type: functional, cell-based; procedure, shortened: as §1
[3] = test system: Mus musculus; experiment: Anticonvulsant activity in po dosed ICR mouse assessed as protection from maximal electroshock-induced seizure measured after 60 mins post dose; type: functional; settings: 1 h
Procedure, shortened: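 Compounds given orally to mice; 60 min later corneal electroshock applied (50 mA, 0.2 s, 50 Hz). Protection scored as absence of tonic extension. ED50 calculated by probit method, with 95% confidence intervals.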

[4] = Total clearance in rat at 1 mg/kg, iv; type: ADME, organism-based; set-up: dose 1 mg/kg, route intravenous; settings: in vivo
[5] = Tmax in rat at 1 mg/kg, po; type: ADME, organism-based; set-up: dose 1 mg/kg, route oral; settings: in vivo
[6] = Half life in rat at 1 mg/kg, iv; type: ADME, organism-based; set-up: dose 1 mg/kg, route intravenous; settings: in vivo
[7] = Volume of distribution at steady state in rat at 1 mg/kg, iv; type: ADME, organism-based; set-up: dose 1 mg/kg, route intravenous; settings: in vivo, read-out: Vdss
[8] = Oral bioavailability in rat at 1 mg/kg; type: ADME, organism-based; settings: in vivo
[9] = AUC(infinity) in rat at 1 mg/kg, po; type: ADME, organism-based; set-up: time infinity, dose 1 mg/kg, route oral; settings: plasma
[10] = AUC(infinity) in rat at 1 mg/kg, iv; type: ADME, organism-based; set-up: time infinity, dose 1 mg/kg, route intravenous; settings: plasma
[11] = Half life in rat at 1 mg/kg, po; type: ADME, organism-based; set-up: dose 1 mg/kg, route oral; settings: in vivo
[12] = Cmax in rat at 1 mg/kg, po; type: ADME, organism-based; set-up: dose 1 mg/kg, route oral; settings: in vivo

SMILES	inhibition at 10 µM [1] [%]	IC50 [2] [nM]	further results
CN(c1ccc(C(=O)O)cc1)c1nc(=O)c2cccnc2s1	0		
CN(c1cccnc1)c1nc(=O)c2cccnc2s1	18		
CCN(c1cccc(OC)c1)c1nc(=O)c2cccnc2s1		3800	
CN(c1ccc(Cl)cc1)c1nc(=O)c2ccccc2s1		6500	
CCN(c1ccc(OC)c(OC)c1)c1nc(=O)c2cccnc2s1	25		
CN(c1ccc(Cl)cc1)c1nc(=O)c2ccccc2o1	28		
CN(c1ccc(F)cc1)c1nc(=O)c2cccnc2s1		7200	ED50 [3]: 15.3 mg/kg
Cc1ccc2c(=O)nc(N(C)c3ccc(Cl)cc3)sc2n1	0		
CN(c1ccc2sccc2c1)c1nc(=O)c2cccnc2s1		400	
CN(c1ccc([N+](=O)[O-])cc1)c1nc(=O)c2cccnc2s1	38		
Cc1ccccc1N(C)c1nc(=O)c2cccnc2s1	4		
CN(c1ccc(Cl)cc1)c1nc(=O)c2sccc2s1		5400	
CN(c1ccc(C(F)(F)F)cc1)c1nc(=O)c2cccnc2s1		2000	
CCN(c1ccc2c(c1)OCO2)c1nc(=O)c2cccnc2s1		400	ED50 [3]: 38.9 mg/kg
CN(c1ccsc1)c1nc(=O)c2cccnc2s1	28		
CN(c1ccc(Cl)cc1)c1nc(=O)c2cccnc2s1		2000	clearance [4]: 30.8 mL/min/kg; Tmax [5]: 15 min; ED50 [3]: 7.4 mg/kg; half-life [6]: 26.4 min; Vd [7]: 1.18 L/kg; bioavailability [8]: 87.1%; AUC(0-inf) [9]: 472 ng·h/mL; AUC(0-inf) [10]: 542 ng·h/mL; half-life [11]: 34.8 min; Cmax [12]: 425 ng/mL
CN(c1ccc(N)cc1)c1nc(=O)c2cccnc2s1	19		

SMILES	inhibition at 10 µM [1] [%]	IC50 [2] [nM]	further results
CN(c1ccc(OC(F)(F)F)cc1)c1nc(=O)c2cccnc2s1		2100	ED50 [3]: 25.2 mg/kg
CN(Cc1ccccc1)c1nc(=O)c2cccnc2s1	0		
C=CCN(c1ccc(C)cc1)c1nc(=O)c2cccnc2s1		9000	
CCN(c1ccc(OC)cc1)c1nc(=O)c2cccnc2s1		2800	
CN(c1nc(=O)c2cccnc2s1)C1CCCCC1	16		
COc1ccc(N(C)c2nc(=O)c3cccnc3s2)cc1		3400	
CN(c1ccc(Cl)cc1)c1nc(=O)c2ccncc2s1	4		
CN(c1ccc(Cl)cc1)c1nc(=O)c2cnccc2s1	2		
CN(c1ccc2c(c1)CCC2)c1nc(=O)c2cccnc2s1		1300	
CN(c1ccc(Br)cc1)c1nc(=O)c2cccnc2s1		1000	ED50 [3]: 23.1 mg/kg
CCN(c1ccc2c(c1)OCCO2)c1nc(=O)c2cccnc2s1		600	
CC(=O)N1N=C(c2ccc(N)cc2)c2cc3c(cc2C[C@H]1C)OCO3 [TALAMPANEL]		6000	ED50 [3]: 4.2 mg/kg
CN(c1ccc(C2CCCCC2)cc1)c1nc(=O)c2cccnc2s1	29		
CN(c1ccccc1)c1nc(=O)c2cccnc2s1	43		
Cl.O=c1[nH]c2cc(-n3ccnc3)c([N+](=O)[O-])cc2[nH]c1=O			ED50 [3]: > 100 mg/kg
CCOC(=O)c1ccc(N(C)c2nc(=O)c3cccnc3s2)cc1	29		
Cc1ccc(N(C)c2nc(=O)c3cccnc3s2)cc1		10000	

From ChEMBL document CHEMBL3400107, “Synthesis, structure-activity relationships, and anticonvulsant activities of 2-amino-4H-pyrido[3,2-e][1,3]thiazin-4-one derivatives as orally active AMPA receptor antagonists” (Bioorg Med Chem, 2015)
